The sample as a whole holds a higher share of hits than the screen did.
IDH1 mut inh = IDH1 R132H (human) inhibition; O75874; IDH1 R132H reductase, diaphorase/resazurin fluorescence, 60 min; inhibition, % at 10 µM; actives 0.18% (n = 70,000); AID 624101; in the data active = inhibition above about 34%; inconclusive = no clear call, values can overlap the other calls; inactive = below about 11%
KDM4C inh = blocks human GASC-1 (KDM4C) demethylase activity. Q9H3R0. AID 720574. GST-KDM4C 2-372, H3K9me3 peptide, LANCE TR-FRET. actives 0.15% (n = 96,000). inhibition, % at 12.5 µM;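 active = mean replicate inhibition above about 25%, with at least 55% of replicates also reaching it, limit read from the data, passing the limit was not always enough; inconclusive = only one of those two conditions met; inactive = neither condition met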
Target sequence (Q9H3R0 2-372 limits assumed): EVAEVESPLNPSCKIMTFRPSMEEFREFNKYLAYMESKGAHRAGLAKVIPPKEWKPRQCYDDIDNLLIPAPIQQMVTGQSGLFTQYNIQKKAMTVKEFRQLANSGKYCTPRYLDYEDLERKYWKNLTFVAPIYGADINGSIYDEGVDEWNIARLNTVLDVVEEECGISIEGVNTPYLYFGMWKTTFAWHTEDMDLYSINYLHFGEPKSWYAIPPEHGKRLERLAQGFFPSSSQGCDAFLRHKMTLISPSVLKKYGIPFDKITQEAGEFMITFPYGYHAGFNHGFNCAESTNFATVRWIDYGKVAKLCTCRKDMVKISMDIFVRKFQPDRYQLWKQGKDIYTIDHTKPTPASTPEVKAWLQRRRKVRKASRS
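Material: GST-tagged GASC-1 (JMJD2C) catalytic fragment, aa 2-372 / Quantity: enzyme final amount 10 nM / Medium: HEPES buffer, pH 7.5, plus ascorbate / Doses: one test concentration per compound / Incubation: 30 min reaction, 60 min detection, RT / Measured by: LANCE TR-FRET / Read-out: inhibition from TR-FRET ratio decrease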
T cruzi growth-1 = T. cruzi proliferation inhibition | AID 624255 | T. cruzi beta-gal in NIH3T3, GalScreen luminescence, 90 h | actives 5.9% (n = 77,000) | inhibition, % at 8.34 µM;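 active = mean inhibition above about 93%, with at least 55% of replicates each passing it, limit read from the data, passing the limit was not always enough; inconclusive = only one of those two conditions holds; inactive = neither condition holds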
T cruzi growth-2 = inhibitors of T. cruzi proliferation; shares compounds with T cruzi growth-1; inhibition, % at 8.35 µM; T. cruzi beta-gal in NIH3T3, GalScreen luminescence, 90 h; actives 72% (n = 5,600);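 active = mean replicate inhibition above about 95% and at least 55% of replicates individually reaching it, limit read from the data; inconclusive = only one of the two criteria is met; inactive = neither criterion is met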
T cruzi growth-3 = inhibitors of T. cruzi proliferation. shares compounds with T cruzi growth-1. T. cruzi beta-gal in NIH3T3, GalScreen luminescence, 90 h. inhibition, % at 2.09 µM. actives 21% (n = 5,600). AID 651740;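 active = mean inhibition above about 95%, with at least 55% of replicates also reaching it, limit read from the data; inconclusive = meets just one of the two conditions; inactive = meets neither condition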
NIH3T3 tox = kills mouse NIH/3T3 fibroblasts | shares compounds with T cruzi growth-1 | cytotoxicity (signal decrease), % at 8.35 µM | actives 14% (n = 5,600) | NIH/3T3 viability, CellTiter-Glo ATP luminescence, 90 h;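 active = mean signal decrease across replicates above about 35% based on untreated-well scatter, with enough replicates individually passing, limit read from the data; inconclusive = no rule stated though some were filed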
3T3 cytotox 2 = cytotoxicity in mouse NIH/3T3 fibroblasts; inhibition, % at 24.9 µM; shares compounds with T cruzi growth-1; actives 56% (n = 5,600); NIH/3T3 viability, CellTiter-Glo ATP luminescence, 90 h;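 active = mean loss of cell viability signal at or above a set limit, and enough replicates individually reaching it; inconclusive = meets only the mean limit or only the replicate share; inactive = meets neither condition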
Hits are given with their value; n = inactive; u = inconclusive; x = not tested or not shown.

SMILES | IDH1 mut inh | KDM4C inh | T cruzi growth-1 | T cruzi growth-2 | T cruzi growth-3 | NIH3T3 tox | 3T3 cytotox 2
Cn1cnc(S(=O)(=O)N2CC[C@@H]3[C@H](CO)Nc4ccc(-c5ccccc5)cc4[C@@H]32)c1 | x | n | 101.1 | 101.5 | n | n | n
CC(=O)N(C)C[C@@H]1Oc2cc(-c3ccc(F)cc3)ccc2S(=O)(=O)N([C@H](C)CO)C[C@H]1C | n | n | n | x | x | x | x
C=CCNC(=O)[C@@H]1[C@H]2C(=O)O[C@H](c3ccccc3)[C@H](c3ccccc3)N2[C@H](c2ccc(O)cc2)[C@@]12C(=O)Nc1ccccc12 | n | x | x | x | x | x | x
CC(=O)N1CCCCN2[C@H](C1)[C@H](c1ccc(C#Cc3ccccc3F)cc1)[C@@H]2CO | x | n | n | x | x | x | x
CNC[C@@H]1OCCCC[C@@H](C)Oc2ccc(NS(=O)(=O)c3ccc(OC)cc3)cc2C(=O)N([C@@H](C)CO)C[C@H]1C | n | n | n | x | x | x | x
CN1C(=O)c2cc(NC(=O)Nc3ccccc3Cl)ccc2OC[C@@H]2O[C@@H](CC(=O)O)CC[C@@H]21 | x | n | n | x | x | x | x
C[C@H]1CN([C@@H](C)CO)C(=O)c2cccc(NC(=O)Nc3ccc4c(c3)OCO4)c2O[C@H]1CN(C)Cc1ccc(C(=O)Nc2ccccc2N)cc1 | x | n | n | x | x | x | x
C[C@@H]1CN([C@H](C)CO)C(=O)c2cc(NS(=O)(=O)c3ccccc3)ccc2O[C@@H]1CN(C)Cc1ccc(-c2ccccc2)cc1 | n | n | n | x | x | x | x
COc1ccc(C#Cc2ccc3c(c2)[C@@H]2[C@@H](CCN2C(=O)c2ccccc2F)[C@H](CO)N3C)cc1 | x | n | u | 111 | u | n | 54
C[C@@H]1CCCCO[C@@H](CN(C)Cc2ccc(C(F)(F)F)cc2)[C@@H](C)CN([C@@H](C)CO)C(=O)c2cc(NC(=O)C3CCCCC3)ccc2O1 | n | n | u | 102 | n | n | n
COc1ccc(NC(=O)N(C)C[C@@H]2OCCCC[C@H](C)Oc3ccc(NC(=O)Nc4ccc(C(F)(F)F)cc4)cc3C(=O)N([C@H](C)CO)C[C@@H]2C)cc1 | n | n | n | x | x | x | x
C[C@@H]1CN([C@@H](C)CO)C(=O)c2cc(NS(C)(=O)=O)ccc2O[C@H]1CN(C)Cc1ccc(C(=O)Nc2ccccc2N)cc1 | n | n | n | x | x | x | x
C[C@@H]1CN([C@H](C)CO)C(=O)c2cc(C#Cc3ccccc3F)cnc2O[C@H]1CN(C)S(C)(=O)=O | n | n | n | x | x | x | x
C[C@H]1CCCCO[C@H](CN(C)Cc2ccc(C(=O)O)cc2)[C@@H](C)CN([C@@H](C)CO)C(=O)c2cc(NS(=O)(=O)c3cccs3)ccc2O1 | x | n | n | x | x | x | x
COc1cccc(-c2ccc3c(c2)[C@@H]2[C@@H](CCN2S(=O)(=O)c2cn(C)cn2)[C@H](CO)N3)c1 | x | n | n | x | x | x | x
COc1ccc(-c2ccc3c(c2)[C@H]2[C@H](CCN2C(=O)Cc2ccncc2)[C@H](CO)N3)cc1 | x | n | n | x | x | x | x
C[C@H]1CN([C@@H](C)CO)S(=O)(=O)c2ccc(C#CCN(C)C)cc2O[C@@H]1CN(C)C(=O)C1CC1 | n | n | 110.5 | 108.7 | 99.1 | n | n
C[C@H](CO)N1C[C@H](C)[C@H](CN(C)C(=O)Nc2ccc(F)cc2)Oc2cc(-c3ccncc3)ccc2S1(=O)=O | x | n | n | x | x | x | x
Cc1ccccc1-c1nnc(SCC(=O)Nc2cc(C(F)(F)F)ccc2N2CCOCC2)o1 | n | x | x | x | x | x | x
COc1ccc(-c2ccc3c(c2)[C@@H]2[C@@H](CCN2C(=O)C2CCCCC2)[C@@H](CO)N3C)cc1 | x | n | 99.0 | n | 108.4 | n | 106.1
C[C@@H]1CN([C@H](C)CO)C(=O)CCCn2cc(nn2)CO[C@H]1CN(C)C(=O)c1ccc(N2CCN(C)CC2)cc1 | n | n | n | x | x | x | x
O=C(c1cccc(F)c1)N1CCCCN2[C@H](CO)[C@H](c3ccc(-c4ccncc4)cc3)[C@@H]2C1 | x | n | 110.4 | 113.1 | n | n | n
CCC(=O)N1CCCCN2[C@@H](CO)[C@@H](c3ccc(/C=C/c4ccccc4)cc3)[C@@H]2C1 | x | n | 118.5 | 98.8 | n | n | 105.3
CCCC#Cc1ccc2c(c1)O[C@H](CN(C)C(=O)c1ccncc1)[C@H](C)CN([C@@H](C)CO)S2(=O)=O | n | n | n | x | x | x | x

Assay outcomes deposited in PubChem BioAssay by Broad Institute.
